Screening results deposited in PubChem BioAssay by several laboratories.
Most compounds without a hit are left out; they make up all but 2.5% or so of the library.
GASC-1 inh = inhibitors of GASC-1 histone demethylase, primary screen, biochemical, fluorescence, DELFIA europium; GST-JMJD2C(1-420) H3K9me3 demethylation; 330,000 compounds, 0.069% hits; inhibition, % at 2.35 µM; Lysine-specific demethylase 4C (Homo sapiens), Q9H3R0; AID 2099, 2009;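 active means more than half of a compound's replicate wells show inhibition beyond 50%, single wells judged on their own value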;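 further: signal counts dimethyl H3K9 product captured on neutravidin plate; 0% = median of DMSO wells and 100% = 0.3 times that DMSO median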
ADAM17 inh = ADAM17 inhibitors, primary screen, biochemical, QFRET; Disintegrin and metalloproteinase domain-containing protein 17 (Homo sapiens), P78536; recombinant ADAM17, EDANS/DABCYL FRET peptide cleavage; inhibition, % at 6.95 µM; 370,000 compounds, 0.83% hits;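 active means inhibition above the mean of compounds lying between control limits plus 3 SD, set per campaign, cut at about 8.5% in these data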;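 further: 0% = DMSO-only wells as the low control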
proKLK7 act = proKLK7 zymogen activators, primary screen, biochemical, fluorescence intensity. 370,000 compounds, 0.9% hits. purified proKLK7, EDANS-DABCYL substrate fluorescence; 100% is mature enzyme control, 0% vehicle. activation, % at 7 µM. Kallikrein-7 (Homo sapiens), P49862;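 active means activation above the mean of all tested compounds plus 3 SD, computed per campaign excluding outliers beyond control limits, cut at about 13% in these data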
Target sequence (P49862 whole entry, looked up): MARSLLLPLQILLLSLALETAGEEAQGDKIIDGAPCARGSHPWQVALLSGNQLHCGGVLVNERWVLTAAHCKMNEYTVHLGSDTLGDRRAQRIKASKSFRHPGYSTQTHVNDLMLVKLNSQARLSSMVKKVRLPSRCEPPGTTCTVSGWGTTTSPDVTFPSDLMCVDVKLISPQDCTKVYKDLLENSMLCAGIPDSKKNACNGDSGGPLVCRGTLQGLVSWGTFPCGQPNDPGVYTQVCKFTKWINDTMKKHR
NR2E3 ag-1 = inhibitors of NR2E3-RetCOR corepressor binding, primary screen, NR2E3 agonist project, biochemical, TR-FRET, GST-NR2E3, biotin-RetCOR. Photoreceptor-specific nuclear receptor (Homo sapiens), Q9Y5X4. 1536-well. 320,000 compounds, 0.12% hits. inhibition of corepressor binding, % at 4.78 µM;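 active means percent inhibition above the cutoff of mean plus 3 SD of all tested compounds, set per screening campaign, cut at about 20% in these data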;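 further: 0% = DMSO wells and 100% = biotin wells as full block of FRET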
Target sequence (Q9Y5X4 whole entry, looked up): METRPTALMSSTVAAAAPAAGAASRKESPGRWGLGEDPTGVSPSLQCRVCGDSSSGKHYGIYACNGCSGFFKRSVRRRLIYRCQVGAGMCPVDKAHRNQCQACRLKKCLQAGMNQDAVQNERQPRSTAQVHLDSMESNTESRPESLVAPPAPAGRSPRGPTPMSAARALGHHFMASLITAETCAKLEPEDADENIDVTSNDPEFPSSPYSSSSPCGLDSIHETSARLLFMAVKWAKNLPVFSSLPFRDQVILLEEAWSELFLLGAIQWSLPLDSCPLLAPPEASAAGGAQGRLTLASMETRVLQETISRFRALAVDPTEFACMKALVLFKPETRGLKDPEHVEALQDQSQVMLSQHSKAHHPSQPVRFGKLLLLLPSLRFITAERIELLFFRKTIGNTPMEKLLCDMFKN
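Test system – NR2E3–RetCOR corepressor complex · Quantity – NR2E3 fusion 1.35 nM · Buffer or medium – Tris pH 7.5 · Incubation – Compound–protein incubation for 5 h at 4 °C · Technique – TR-FRET, Eu(K)-anti-GST donor, streptavidin-D2 acceptor, ex 340, em 617/671 nm · Evaluation – percent inhibition of 671/617 nm emission ratio versus biotin and DMSO controls · Plate – 1536-well format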
ADAM10 inh = human ADAM10 inhibitors, primary screen, biochemical, QFRET, HTS. recombinant ADAM10, EDANS/DABCYL FRET peptide cleavage, 3 h. inhibition, % at 7 µM. 370,000 compounds, 0.62% hits;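 active means inhibition above a per-campaign cutoff equal to the mean of compounds falling between control-based bounds plus 3 SD, cut at about 20% in these data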;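 further: 0% = DMSO wells while the 100% control is not disclosed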
NR2E3 ag-2 = NR2E3 agonists in two-hybrid cells, primary screen, cell-based, luminescence, CHO-S, Gal4-NCOR/VP16-NR2E3 | Photoreceptor-specific nuclear receptor (Homo sapiens), Q9Y5X4 | luciferase | inhibition of corepressor binding, % at 3.98 µM | 360,000 compounds, 0.35% hits;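 active means inhibition above the mean of all tested compounds plus 3 SD, cut at about 70% in these data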;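 further: 0% = DMSO with NR2E3 transfected cells and 100% = cells lacking NR2E3 construct; higher means lower luciferase signal from less NR2E3 corepressor binding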
proKLK7 act conf = proKLK7 zymogen activators, confirmation, biochemical, fluorescence intensity, triplicate | 3,200 compounds, 68% hits | shares compounds with proKLK7 act | AID 686949, 2013 | purified proKLK7, EDANS-DABCYL substrate fluorescence; scaled: vehicle 0, mature enzyme 100 | activation, % at 7 µM;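 active means activation, as change over the incubation, above the mean of all tested compounds plus 3 SD, cut at about 13% in these data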
EDANS interfere = EDANS-DABCYL substrate optical interference, artefact control for kallikrein-7 zymogen activator project, biochemical, fluorescence intensity, high throughput; shares compounds with proKLK7 act; no enzyme, 4 h; solvent 0%, active enzyme control 100%; activation, % at 7 µM; 3,200 compounds, 80% hits; AID 686952, 2013;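 active means activation above the all-compound mean plus 3 SD, ignoring values outside control-based bounds, cut at about 4.8% in these data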;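 further: value is the 4 h activation minus the activation read at time zero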
* marks the source's active call; other numbers are inactive results; i = inactive; · = no result shown.

SMILES | GASC-1 inh | ADAM17 inh | proKLK7 act | NR2E3 ag-1 | ADAM10 inh | NR2E3 ag-2 | proKLK7 act conf | EDANS interfere
Cc1c(C)c2ccc(O)c(CN3CCN(C)CC3)c2oc1=O | -1 | i | 63* | · | i | -1 | 70* | 65*
CC(C)Oc1ccc(CNC(=O)c2ccc3c(c2)N(C)CCS3)cc1 | 1 | -456 | -22 | 2 | i | -65 | · | ·
CCc1cc2c(CN3CCN(CCO)CC3)cc(=O)oc2cc1O | -10 | i | 49* | 2 | i | -13 | 57* | 67*
CCNC(=O)N(C)[C@H]1C[C@H]2c3[nH]c4ccccc4c3CCN2C[C@H]1[C@H](C)O | · | -44 | 17* | · | -173 | -1 | 0 | 2
O=S(=O)(/C(=C/c1ccc(C(F)(F)F)cc1)c1nc2ccccc2[nH]1)c1ccccc1 | 2 | -1 | 0 | 0 | -5 | 28 | · | ·
Cc1ccc(-n2c(SCC(=O)Nc3ccc4cn[nH]c4c3)nnc2-c2ccccc2)cc1 | · | 6 | 0 | · | 5 | · | · | ·
CCCNC(=O)c1cc(C2CCCN(S(=O)(=O)c3cccc4cccnc34)C2)on1 (stereo not drawn) | · | -1 | 0 | · | -3 | 7 | · | ·
Cc1cc(=O)oc2cc(N3C(=O)CC(Cc4ccccc4)C3=O)ccc12 (stereo not drawn) | 17 | -89 | 19* | -3 | -278 | 3 | 25* | 23*
CNc1cncc(-c2ccc(C)cc2)n1 | · | i | 30* | · | i | -78 | 41* | 41*
COC(=O)Cc1c(C)c2ccc(O)c(CN3CCCC(C)C3)c2oc1=O (stereo not drawn) | 10 | i | 53* | 2 | i | -27 | 76* | 75*
CC1(C)CC(=O)C2=C(C1)NC1=C(C(=O)c3ccccc31)C2c1ccccc1 (stereo not drawn) | -3 | 1 | 0 | -6 | 10 | 2 | · | ·
C/C(=N\NC(=O)c1cc(-c2ccc(C)s2)nc2ccccc12)c1cccnc1 | 14 | i | 66* | · | i | -88 | -151 | -211
CSc1scc2c1-c1nc(SCC(=O)C(C)(C)C)ncc1CC2 | 7 | -171 | -7 | -1 | -408 | -7 | · | ·
N#Cc1cc(-c2ccccc2)c[nH]c1=O | 52 | -241 | 20* | 0 | i | 8 | 7 | 10*
Cn1c(CC(=O)Nc2ccccc2F)nnc1SCC(=O)Nc1nccs1 | -3 | -3 | 0 | 0 | -2 | 7 | · | ·
COc1ccc2[nH]c3c(=O)n(Cc4ccncc4)cnc3c2c1 | 0 | -301 | 13* | 2 | i | -12 | 7 | 9.8*
Cc1ccc(C)c(NC(=O)C2(C)CCCN2C(=O)C(C)C)c1 (stereo not drawn) | · | 2 | 0 | · | 2 | -22 | · | ·
CCN1C(=O)C(CC(=O)Nc2ccc(OC)cc2)N(CCc2ccccc2)C1=S (stereo not drawn) | 0 | 7 | 0 | -2 | 13 | 5 | · | ·
CCN1C(=O)c2cccc3c(S(=O)(=O)N4CCCC4C(=O)O)ccc1c23 (stereo not drawn) | -4 | -97 | 37* | 4 | -214 | -21 | 22* | 24*
CCOc1ccc(N2C(=O)CC(C(C)c3ccccc3)C2=O)cc1 (stereo not drawn) | 1 | -1 | 0 | -1 | -1 | -27 | · | ·
Cc1nc(C(=O)N2CCc3c([nH]c4ccccc34)C2c2cc(F)ccc2F)cs1 (stereo not drawn) | 11 | 0 | 0 | 1 | 3 | -2 | · | ·
CC(=O)Oc1ccc(C(=O)Nc2ccc(S(=O)(=O)NCC3CCCO3)cc2)cc1 (stereo not drawn) | 5 | -5 | 0 | -5 | -1 | -9 | · | ·
CC(C)N(C(=O)[C@H]1C[C@H](CC(=O)NCCCn2ccnc2)C(=O)N2CCc3c([nH]c4ccc(Cl)cc34)[C@]12C)C(C)C | · | -4 | 0 | · | -11 | -6 | · | ·
NS(=O)(=O)c1ccc(CCNC(=O)c2ccc[nH]c2=S)cc1 | 25 | -8 | 3 | -6 | -4 | -27 | · | ·
Cc1cc(C)c2c(=O)[nH]c(SCC(=O)c3ccc(C)c(C)c3)nc2n1 | -5 | -4 | 0 | 1 | -7 | -6 | · | ·
SMILES | GASC-1 inh | ADAM17 inh | proKLK7 act | NR2E3 ag-1 | ADAM10 inh | NR2E3 ag-2 | proKLK7 act conf | EDANS interfere
CC(=O)N1CC=C2C(C#N)=C(N)C(C#N)(C#N)[C@H](c3ccoc3)[C@H]2C1 | -1 | -48 | 16* | -1 | -139 | -2 | 16* | 17*
COCCNS(=O)(=O)c1ccc2c(c1)C(=NO)c1cc(S(=O)(=O)NCCOC)ccc1-2 | -10 | -38 | 14* | 0 | -139 | 10 | 1 | -1
CCc1cc2c(=O)c(Oc3ccccc3)c(C)oc2cc1O | -26 | i | 55* | 0 | i | 14 | 65* | 78*
CN1CCOc2c1cnn(CCO)c2=O | · | -59 | 0 | · | -207 | -11 | · | ·
COc1cc2cc(C(N)=O)c(N)nc2cc1OC | 9 | i | 73* | 2 | i | -43 | 65* | 69*
CCC(C)[C@H]1CNCCN1CC1(c2ccccc2)CC1 (stereo partly drawn) | -1 | 5 | 0 | 1 | 1 | 15 | · | ·
Cc1cc2oc3cc(NCCC4CCCN4C)ccc3c(=O)c2cc1C (stereo not drawn) | 18 | i | 62* | 3 | i | -69 | 68* | 64*
CCN1/C(=C/c2ccc3ccccc3[n+]2CCCS(=O)(=O)[O-])C=Cc2cc(C)ccc21 | 2 | 1 | 0 | · | 1 | -6 | · | ·
CC[C@]12c3[nH]c4cc(-c5ccco5)ccc4c3CCN1C(=O)[C@@H](CC(=O)NCc1ccc(OC)c(OC)c1)C[C@@H]2C(=O)N1CCN(C(=O)c2ccco2)CC1 | · | -74 | 122* | · | -263 | 6 | 63* | 74*
CCN(C(=O)COC(=O)c1ccccc1NCCO)C1CCS(=O)(=O)C1 (stereo not drawn) | -3 | i | 25* | -3 | i | -47 | 32* | 35*
CCOc1ccc(Cl)cc1-c1cc(C(=O)Nc2ccc(OC)cc2OC)[nH]n1 | · | -1 | 0 | · | -3 | -16 | · | ·
COc1ccccc1Oc1c(C)oc2c(CN3CCN(CCO)CC3)c(O)ccc2c1=O | 4 | i | 116* | 7 | i | · | 66* | 70*
